From ChEMBL document CHEMBL1141159, “Design, synthesis, and antiviral activity of 2'-deoxy-2'-fluoro-2'-C-methylcytidine, a potent inhibitor of hepatitis C virus replication” (2005)

Tests used:
Type in all cases: functional
Huh-7 [1] = assay: Effective concentration required to reduce HCV replication RNA levels in Huh7 cells by 90% determined by HCV replicon assay; settings: Homo sapiens
Method in brief: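 Subgenomic HCV replicon cells were treated with compound, and HCV RNA was quantified by real-time quantitative RT-PCR to derive the concentration giving 90% reduction.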

[2] = Effective concentration required to reduce cytopathic effects caused by bovine viral diarrhea virus (BVDV) in MDBK cells by 90%; settings: Bos taurus
Huh-7 [3] = assay: Cytotoxic concentration against HCV replication RNA levels in Huh7 cells determined by HCV replicon assay; settings: Homo sapiens
Method in brief: (§1)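 Cytotoxicity (CC50) read by MTS colorimetric cell-proliferation assay after 4 days of compound exposure.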

[4] = Cytotoxic concentration against bovine viral diarrhea virus (BVDV) in MDBK cells; settings: Bos taurus; method in brief: as §1

For `C[C@@]1(F)[C@H](O)[C@@H](CO)O[C@H]1n1ccc(N)nc1=O`, which EC90 (Huh-7 [1]) is on record?
Its EC90 is 5.4 µM.

What about the EC90 [2] of the same molecule?
The EC90 was > 100 µM.

What about the CC50 (Huh-7 [3]) of the same molecule?
The CC50 was > 100 µM.

What about the CC50 [4] of the same molecule?
Its CC50 is > 100 µM.

Which EC90 (Huh-7 [1]) does the source give for `C[C@@]1(O)[C@H](O)[C@@H](CO)O[C@H]1n1ccc(N)nc1=O` here?
Its EC90 is 19 µM.

What about the EC90 [2] of the same molecule?
Its EC90 is 2.3 µM.

And the CC50 (Huh-7 [3])?
The CC50 was > 100 µM.

What about the CC50 [4] of the same molecule?
Its CC50 is > 100 µM.

For `Nc1ccn([C@@H]2O[C@H](CO)[C@@H](O)[C@@H]2F)c(=O)n1`, which EC90 (Huh-7 [1]) is on record?
Its EC90 is 6.5 µM.

And the EC90 [2]?
The EC90 was > 100 µM.

And the CC50 (Huh-7 [3])?
Its CC50 is > 100 µM.

And the CC50 [4]?
Its CC50 is > 100 µM.

Which results are given for `C[C@@]1(F)[C@H](O)[C@@H](CO)O[C@H]1n1ccc(=O)[nH]c1=O`?
EC90 (Huh-7 [1]): > 100 µM; EC90 [2]: > 100 µM; CC50 (Huh-7 [3]): > 100 µM; CC50 [4]: > 100 µM
